In ChEMBL document CHEMBL3272127, “Synthesis and kinetic evaluation of S- and N-substituted cysteinylglycines as inhibitors of glyoxalase I” (J Med Chem, 1977):
The source made the active and inactive calls. The rule behind the calls is not given here. Square brackets hold non-standard residues; d marks the D form. Peptide text beside a SMILES is read from it. * marks the point of attachment. Bn = c1ccc(C*)cc1; GABA = NCCCC(=O)O; βAla = NCCC(=O)O

Key:
[1] = Noncompetitive inhibition of yeast glyoxalase 1 assessed as inhibition of product formation by double reciprocal plot method; design: species or system Saccharomyces cerevisiae
Method in brief: (§1)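 Yeast glyoxalase I, diluted to 20 µg/ml in 30% glycerin with 0.1% BSA. Assays ran at 30 °C in 0.05 M phosphate buffer, pH 6.6. Methylglyoxal, reduced glutathione, inhibitor and buffer were preincubated 3 min to form the hemimercaptal, then enzyme was added. Product formation was followed at 240 nm.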

Saccharomyces cerevisiae [2] = experiment: Synergistic binding affinity to active site of yeast glyoxalase 1 using hemimercaptal as substrate at 0.1 to 0.3 mM in presence of free glutathione
Method in brief: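 Yonetani–Thorell analysis with yeast glyoxalase I at 30 °C, pH 6.6 phosphate, read at 240 nm. Reciprocal velocity was plotted against inhibitor concentration at fixed hemimercaptal substrate and fixed free glutathione levels of 0.1, 2.0 or 5.0 mM.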

[3] = Binding affinity to yeast glyoxalase 1 assessed as inhibition of product formation by double reciprocal plot method; design: species or system Saccharomyces cerevisiae; method in brief: as §1
Mus musculus = species: Mus musculus; experiment: Activity of mouse liver glyoxalase
Saccharomyces cerevisiae [4] = experiment: Competitive inhibition of yeast glyoxalase 1 assessed as inhibition of product formation by double reciprocal plot method; method in brief: as §1
Saccharomyces cerevisiae [5] = experiment: Activity of yeast glyoxalase 1; method in brief: as §1
[6] = Ratio of Km for yeast glyoxalase 1 to Km for mouse liver glyoxalase
Saccharomyces cerevisiae [7] = experiment: Binding affinity to active site of yeast glyoxalase 1 using hemimercaptal as substrate at 0.005 to 0.015 mM in presence of free glutathione

Row | SMILES | Ki ([1]; read-out: Ki) [µM] | other results
1 | NCCCC(=O)N[C@@H](CSCc1ccccc1)C(=O)NCC(=O)O (H-[GABA]-Cys(Bn)-Gly-OH) | 4100 | 
2 | CC(=O)C(O)SC[C@H](NC(=O)CC[C@H](N)C(=O)O)C(=O)NCC(=O)O (stereo partly drawn) |  | Kd [3]: 3100 µM; Km (Mus musculus): 57 µM; inhibition (Saccharomyces cerevisiae [4]): Active; Km (Saccharomyces cerevisiae [5]): 500 µM; Ratio [6]: 10
3 | NCCC(=O)N[C@@H](CSCc1ccccc1)C(=O)NCC(=O)O (H-[βAla]-Cys(Bn)-Gly-OH) | 5300 | 
4 | O=C(O)CCCC(=O)N[C@@H](CSCc1ccccc1)C(=O)NCC(=O)O | 3000 | 
5 | O=C(O)CCC(=O)N[C@@H](CSCc1ccccc1)C(=O)NCC(=O)O | 4500 | 
6 | N[C@@H](CSCc1ccccc1)C(=O)NCC(=O)O |  | Ki [1]: Not Active
7 | NCCC(=O)N[C@@H](CSCc1ccc(Br)cc1)C(=O)NCC(=O)O | 1500 | 
8 | N[C@@H](CCC(=O)N[C@@H](CSCc1ccc(Br)cc1)C(=O)NCC(=O)O)C(=O)O |  | inhibition (Saccharomyces cerevisiae [4]): Active; Activity (Saccharomyces cerevisiae [7]): Active

Continued by falling Ki ([1]; read-out: Ki), values first:

Row | Ki ([1]; read-out: Ki) [µM] | SMILES | other results
9 | 1200 | NCCCC(=O)N[C@@H](CSCc1ccc(Br)cc1)C(=O)NCC(=O)O | 
10 | 580 | N[C@@H](CSCc1ccc(Br)cc1)C(=O)NCC(=O)O | 
11 | 400 | O=C(O)CCC(=O)N[C@@H](CSCc1ccc(Br)cc1)C(=O)NCC(=O)O | 
12 | 320 | O=C(O)CCCC(=O)N[C@@H](CSCc1ccc(Br)cc1)C(=O)NCC(=O)O | Activity (Saccharomyces cerevisiae [2]): Active
